# Test results as given in ChEMBL document CHEMBL1140585, “Synthesis and antioxidant properties of substituted 3-benzylidene-7-alkoxychroman-4-ones” (Bioorg Med Chem Lett, 2007).
# Active and inactive are the calls of the source. No cut-off for these calls is given here.
# How the values were obtained:
# [1] = test system: Radical scavenging activity; assay: Antioxidant activity assessed as DPPH free radical scavenging activity; type: functional
# Procedure, shortened: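 DPPH in methanol (150 µM) incubated with various compound concentrations at 37 C for 30 min; absorbance read at 517 nm. Percent scavenging = 100 × (Abs control − Abs compound)/Abs control; IC50 obtained by linear regression of percent inhibition against concentration.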
# Brain = assay: Antioxidant activity in Wistar rat brain assessed as inhibition of lipid peroxidation; type: functional, tissue-based
# Procedure, shortened: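 Brain homogenate (10% w/v) of young adult male Wistar rats in 0.15 M KCl, 800g 10 min supernatant. Compounds in DMSO at varying amounts; peroxidation started with FeCl3 plus ascorbic acid, 20 min at 37 C. Stopped with phosphotungstic acid and thiobarbituric acid, heated 100 C 10 min, n-butanol extract read by fluorescence (ex 515/em 555 nm); IC50 from log dose–inhibition curve.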
# [2] = Antioxidant activity at 100 ug by ferric reducing antioxidant power assay; type: functional
# Procedure, shortened: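 FRAP reagent: 10 vol 300 mM acetate buffer pH 3.6, 1 vol 10 mM TPTZ in 40 mM HCl, 1 vol 20 mM FeCl3, diluted to 1/3 with methanol, pre-warmed to 37 C. Diluted compound mixed with reagent, 8 min at 37 C, absorbance at 593 nm against methanol blank; expressed as lM ferric reduced to ferrous, calibrated with known ferrous ion.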
Compound,IC50 [1] [µM],IC50 (Brain) [µM],Activity [2]
COc1ccc2c(c1)OC/C(=C\c1cc(OC)c(O)c(OC)c1)C2=O,30.8,11,61.6
COc1cccc(/C=C2\COc3cc(OC)ccc3C2=O)c1,> 100,> 100,inactive
COc1ccc2c(c1)OC/C(=C\c1ccc(O)cc1)C2=O,> 100,> 100,inactive
Cc1c(C)c2c(c(C)c1O)CCC(C)(C(=O)O)O2 (stereo unspecified) [TROLOX],36.3,41.6,41.9
CCOc1ccc2c(c1)OC/C(=C\c1ccc(O)c(O)c1)C2=O,24.3,11.9,62.7
COc1ccc(/C=C2\COc3cc(OC)ccc3C2=O)cc1,> 100,> 100,inactive
CCCOc1ccc2c(c1)OC/C(=C\c1ccc(O)c(O)c1)C2=O,25.4,11.4,53.8
O=C1/C(=C/c2ccc(O)c(O)c2)COc2cc(O)ccc21 [SAPPANONE A],35,14.3,49.3
COc1ccc2c(c1)OC/C(=C\c1ccccc1OC)C2=O,> 100,> 100,inactive
CCCCOc1ccc2c(c1)OC/C(=C\c1ccc(O)c(O)c1)C2=O,24.5,11,44.6
O=C1/C(=C/c2ccc(O)cc2)COc2cc(O)ccc21,> 100,> 100,inactive
COc1ccc2c(c1)OC/C(=C\c1ccc(O)c(O)c1)C2=O,27.2,12.1,71.6
